Experimental data from ChEMBL document CHEMBL1122206, “Use of adenine nucleotide derivatives to assess the potential of exo-active-site-directed reagents as species- or isozyme-specific enzyme inactivators. 5. Interactions of adenosine 5'-triphosphate derivatives with rat pyruvate kinases, Escherichia coli thymidine kinase, and yeast and rat …” (1982).

Assays:
[1] = target: T1, Hexokinase-3 (Rattus norvegicus) (UniProt P27926); experiment: Time dependent inhibition of Hexokinase type III activity after 6 h, at 22 degrees celsius, at 5 mM
T1 sequence (whole entry): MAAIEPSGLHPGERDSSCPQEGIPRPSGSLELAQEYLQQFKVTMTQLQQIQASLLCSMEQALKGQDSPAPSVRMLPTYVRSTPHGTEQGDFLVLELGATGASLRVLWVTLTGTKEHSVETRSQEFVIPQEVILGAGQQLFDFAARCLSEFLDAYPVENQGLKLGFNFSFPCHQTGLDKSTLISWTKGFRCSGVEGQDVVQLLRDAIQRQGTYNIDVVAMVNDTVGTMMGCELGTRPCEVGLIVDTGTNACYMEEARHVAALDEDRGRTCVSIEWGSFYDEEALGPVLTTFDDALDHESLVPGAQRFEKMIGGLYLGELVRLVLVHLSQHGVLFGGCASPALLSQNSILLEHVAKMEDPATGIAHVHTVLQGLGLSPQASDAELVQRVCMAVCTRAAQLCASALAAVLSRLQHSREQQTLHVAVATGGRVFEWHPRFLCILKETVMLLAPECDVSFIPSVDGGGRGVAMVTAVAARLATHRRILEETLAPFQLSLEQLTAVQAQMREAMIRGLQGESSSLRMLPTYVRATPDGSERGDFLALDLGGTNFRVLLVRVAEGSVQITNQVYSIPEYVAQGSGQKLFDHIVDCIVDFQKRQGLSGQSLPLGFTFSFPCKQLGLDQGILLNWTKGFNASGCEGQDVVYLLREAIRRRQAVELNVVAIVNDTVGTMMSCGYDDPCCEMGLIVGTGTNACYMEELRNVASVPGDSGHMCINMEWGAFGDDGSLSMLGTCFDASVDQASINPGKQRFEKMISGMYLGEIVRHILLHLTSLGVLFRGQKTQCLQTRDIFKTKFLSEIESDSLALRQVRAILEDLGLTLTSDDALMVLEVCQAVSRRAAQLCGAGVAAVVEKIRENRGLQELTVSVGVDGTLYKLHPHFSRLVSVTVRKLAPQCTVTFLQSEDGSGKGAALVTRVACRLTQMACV

[2] = target: T2, Hexokinase-2 (Rattus norvegicus) (UniProt P27881); experiment: Time dependent inhibition of hexokinase 2 activity after 6 h, at 5 mM compound
T2 sequence (whole entry): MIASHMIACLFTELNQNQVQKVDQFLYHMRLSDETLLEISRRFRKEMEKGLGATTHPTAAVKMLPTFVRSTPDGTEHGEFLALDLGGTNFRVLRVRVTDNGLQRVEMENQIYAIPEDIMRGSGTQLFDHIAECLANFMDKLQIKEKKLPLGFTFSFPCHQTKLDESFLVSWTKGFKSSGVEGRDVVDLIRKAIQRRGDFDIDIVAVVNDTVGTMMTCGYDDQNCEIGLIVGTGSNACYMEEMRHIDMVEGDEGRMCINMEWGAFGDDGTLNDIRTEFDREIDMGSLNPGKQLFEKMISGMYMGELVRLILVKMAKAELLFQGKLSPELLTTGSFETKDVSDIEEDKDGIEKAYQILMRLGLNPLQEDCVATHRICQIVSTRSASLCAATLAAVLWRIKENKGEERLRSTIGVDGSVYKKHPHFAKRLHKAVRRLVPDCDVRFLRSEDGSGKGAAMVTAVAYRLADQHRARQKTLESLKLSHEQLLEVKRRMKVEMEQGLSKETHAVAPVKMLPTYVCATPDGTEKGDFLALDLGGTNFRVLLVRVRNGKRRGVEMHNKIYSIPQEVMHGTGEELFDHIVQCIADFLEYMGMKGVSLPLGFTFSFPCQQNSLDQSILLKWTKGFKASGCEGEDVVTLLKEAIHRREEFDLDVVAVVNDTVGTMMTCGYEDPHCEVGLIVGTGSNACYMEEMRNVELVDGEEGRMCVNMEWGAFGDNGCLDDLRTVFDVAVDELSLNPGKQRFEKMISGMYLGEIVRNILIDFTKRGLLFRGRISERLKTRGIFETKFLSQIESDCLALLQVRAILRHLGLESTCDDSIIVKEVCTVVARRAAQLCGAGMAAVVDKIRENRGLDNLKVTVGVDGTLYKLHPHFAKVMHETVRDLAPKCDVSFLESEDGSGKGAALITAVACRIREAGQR

[3] = Tested for the velocity of 2.8 mM compound relative to that of 2.8 mM MgATP in the assay
Method in brief: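 E. coli TK substrate test. 0.5 h after adding inhibitor, the mixture was diluted to 2.8 mM derivative in thymidine assay medium without ATP and with 1.42 mM MnCl2. Incubated 15 min at 37 °C, in the linear range. [14C]TMP formed was compared with that from 2.8 mM ATP under the same conditions.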

[4] = test system: Saccharomyces cerevisiae; experiment: Compound was tested for time dependent inhibition of hexokinase activity after 6 h at 22 degrees celsius, with 5 mM compound in yeast hexokinase
[5] = target: Thymidine kinase (Escherichia coli) (UniProt P23331); experiment: Compound was tested for the loss of Thymidine kinase activity from Escherichia coli after 6 h at 0 degrees C at 10 mM
[6] = target: T3, Hexokinase-1 (Rattus norvegicus) (UniProt P05708); experiment: Time dependent inhibition of Hexokinase, type I activity after 6 h, at 22 degrees celsius, at 5 mM compound
T3 sequence (whole entry): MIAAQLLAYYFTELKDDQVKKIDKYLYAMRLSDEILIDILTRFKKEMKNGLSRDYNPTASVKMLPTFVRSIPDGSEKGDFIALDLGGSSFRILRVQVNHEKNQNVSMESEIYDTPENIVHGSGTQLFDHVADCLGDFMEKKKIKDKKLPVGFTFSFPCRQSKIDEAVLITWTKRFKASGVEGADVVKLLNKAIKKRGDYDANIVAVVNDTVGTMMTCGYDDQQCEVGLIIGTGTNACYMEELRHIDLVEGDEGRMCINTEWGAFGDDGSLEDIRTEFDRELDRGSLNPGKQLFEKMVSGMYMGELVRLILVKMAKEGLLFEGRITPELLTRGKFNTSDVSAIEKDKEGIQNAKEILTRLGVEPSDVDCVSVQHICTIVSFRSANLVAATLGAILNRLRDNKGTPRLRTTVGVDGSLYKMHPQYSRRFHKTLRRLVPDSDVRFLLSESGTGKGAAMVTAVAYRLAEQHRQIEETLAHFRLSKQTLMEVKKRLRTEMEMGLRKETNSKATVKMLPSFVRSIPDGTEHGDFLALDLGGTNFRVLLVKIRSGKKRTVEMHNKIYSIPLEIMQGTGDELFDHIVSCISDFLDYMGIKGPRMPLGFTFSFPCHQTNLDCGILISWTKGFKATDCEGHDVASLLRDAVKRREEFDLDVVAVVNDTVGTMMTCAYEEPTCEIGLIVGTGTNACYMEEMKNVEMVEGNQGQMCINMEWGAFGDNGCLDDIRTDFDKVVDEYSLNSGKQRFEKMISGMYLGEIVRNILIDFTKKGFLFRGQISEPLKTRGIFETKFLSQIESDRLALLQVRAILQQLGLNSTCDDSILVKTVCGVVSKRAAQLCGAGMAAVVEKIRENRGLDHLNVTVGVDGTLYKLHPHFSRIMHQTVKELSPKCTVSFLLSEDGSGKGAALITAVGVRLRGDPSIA

[7] = target: Thymidine kinase (Escherichia coli) (UniProt P23331); experiment: Compound was tested for the initial inhibition of Thymidine kinase by 1.4 mM compound in the presence of 5.7 mM ATP
[8] = target: Thymidine kinase (Escherichia coli) (UniProt P23331); experiment: Compound was tested for the loss of thymidine kinase activity from Escherichia coli after 6 hr at 0 degrees C at 10 mM
[9] = target: T1, Hexokinase-3 (Rattus norvegicus); experiment: Substrate activity for rat hexokinase III as 1:1 Mg complex at 5.0 mM
Method in brief: (§1)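 Hexokinase activity read at 22 °C as A340 change, coupled to glucose-6-phosphate dehydrogenase, in 0.05 M Tris-HCl pH 7.6 with 6.6 mM MgCl2, 10 mM α-D-glucose and 0.93 mM NADP. Donor was 5.0 mM MgATP derivative (1:1 Mg complex) in place of ATP. Yeast HK was isoelectric-focused. Rat HK I and III came from electrofocused liver extract, HK II from dialysed muscle extract.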

[10] = test system: Saccharomyces cerevisiae; experiment: Compound was tested for time dependent inhibition of hexokinase activity after 6 hr, at 22 degrees celsius, with 5 mM ATP derivative in yeast hexokinase
[11] = target: T2, Hexokinase-2 (Rattus norvegicus); experiment: Substrate activity against Rat hexokinase II as 1:1 Mg complex at 5.0 mM
Method in brief: as §1

[12] = target: T3, Hexokinase-1 (Rattus norvegicus); experiment: Substrate activity for rat hexokinase I as 1:1 Mg complex at 5.0 mM
Method in brief: as §1

[13] = test system: Saccharomyces cerevisiae; experiment: Substrate activity against yeast hexokinase as 1:1 Mg complexes at 5.0 mM
Method in brief: as §1

[14] = target: T3, Hexokinase-1 (Rattus norvegicus); experiment: Time dependent inhibition of Hexokinase type I activity after 6 h, at 22 degrees celsius, at 5 mM compound
[15] = target: Thymidine kinase (Escherichia coli) (UniProt P23331); experiment: Compound was tested for the initial inhibition of thymidine kinase by 1.4 mM compound in the presence of 5.7 mM ATP
[16] = test system: Saccharomyces cerevisiae; experiment: Time dependent inhibition of hexokinase activity after 6 hr, at 22 degrees celsius, with 5 mM ATP derivative in yeast.
[17] = target: T1, Hexokinase-3 (Rattus norvegicus); experiment: Time dependent inhibition of Hexokinase type III activity after 6 hr, at 22 degrees celsius, at 5 mM compound
[18] = target: Thymidine kinase (Escherichia coli) (UniProt P23331); experiment: Compound tested for the loss of thymidine kinase activity from Escherichia coli after 6 hr at 0 degrees C at 10 mM
[19] = target: Thymidine kinase (Escherichia coli) (UniProt P23331); experiment: Compound was tested for the initial inhibition of thymidine kinase by 1.4 mM compound in the presence of 5.7 mM ATP in Escherichia coli
[20] = target: Thymidine kinase (Escherichia coli) (UniProt P23331); experiment: Compound was tested for the lose of thymidine kinase activity after 6 h, at 0 degrees celsius, with 10 mM ATP derivative. values were expressed in percent
[21] = Extent of inactivation caused by the compound was reported.; type: functional
[22] = target: T1, Hexokinase-3 (Rattus norvegicus); experiment: Time dependent inhibition of Hexokinase type III activity after 6 h, at 0 degrees celsius, at 10 mM
[23] = target: T2, Hexokinase-2 (Rattus norvegicus); experiment: Time dependent inhibition of hexokinase 2 activity after 6 h, at 10 mM compound
[24] = target: T3, Hexokinase-1 (Rattus norvegicus); experiment: Time dependent inhibition of Hexokinase type I activity after 6 h, at 0 degrees celsius, at 10 mM compound

Thymidine kinase (Escherichia coli), sequence (P23331 whole entry, looked up): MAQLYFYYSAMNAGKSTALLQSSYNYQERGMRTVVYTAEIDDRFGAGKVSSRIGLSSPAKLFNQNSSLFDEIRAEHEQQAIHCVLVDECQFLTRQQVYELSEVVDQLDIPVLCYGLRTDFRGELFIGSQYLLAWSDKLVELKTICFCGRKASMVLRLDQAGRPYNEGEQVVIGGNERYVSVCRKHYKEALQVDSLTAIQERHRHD

SMILES | inhibition [1] | inhibition [2] | Velocity [3] | Relative velocity [9] | Relative velocity [11] | Relative velocity [12] | Relative velocity [13] | inhibition [14] | inhibition [15] | further results
O=C(CI)NCCCNc1ncnc2c1ncn2[C@@H]1O[C@H](COP(=O)(O)OP(=O)(O)OP(=O)(O)O)[C@@H](O)[C@H]1O | 0% | 0% | 32% |  |  |  |  |  |  | inhibition [4]: 0%; inhibition [5]: 0%; inhibition [6]: 0%; inhibition [7]: 6%
O=C(CI)NCCCCCC(=O)NCCCCCCNc1ncnc2c1ncn2[C@@H]1O[C@H](COP(=O)(O)OP(=O)(O)OP(=O)(O)O)[C@@H](O)[C@H]1O | 0% | 0% | 37% | 1.37 | 0.63 | 1.25 | 1.02 | 0% | 8% | inhibition [8]: 0%; inhibition [10]: 0%
O=C(CI)NCCCCNc1ncnc2c1ncn2[C@@H]1O[C@H](COP(=O)(O)OP(=O)(O)OP(=O)(O)O)[C@@H](O)[C@H]1O |  | 0% | 68% |  |  |  |  |  | 39% | inhibition [16]: 0%; inhibition [17]: 0%; inhibition [18]: 0%
O=C(CI)NCCNc1ncnc2c1ncn2[C@@H]1O[C@H](COP(=O)(O)OP(=O)(O)OP(=O)(O)O)[C@@H](O)[C@H]1O | 0% | 0% | 35% | 0.5 | 0.34 | 0.58 | 0.75 | 0% |  | inhibition [19]: 3%; inhibition [10]: 0%; inhibition [20]: 0%
O=C(CI)NCCCCCCCNc1ncnc2c1ncn2[C@@H]1O[C@H](COP(=O)(O)OP(=O)(O)OP(=O)(O)O)[C@@H](O)[C@H]1O | 20% | 30% | 38% |  |  |  |  | 20% |  | inhibition [16]: 22%; inhibition [19]: 10%; inhibition [20]: 0%
NC(=O)CI.Nc1ncnc2c1ncn2[C@@H]1O[C@H](COP(=O)(O)OP(=O)(O)OP(=O)(O)O)[C@@H](O)[C@H]1O | 0% | 7% |  |  |  |  |  | 5% |  | inhibition [4]: 0%
O=C(CI)NCCCCCCNc1ncnc2c1ncn2[C@@H]1O[C@H](COP(=O)(O)OP(=O)(O)OP(=O)(O)O)[C@@H](O)[C@H]1O |  | 35% |  |  |  |  |  |  | 0% | inhibition [17]: 33%; Inactivation [21]: > 90%; inhibition [18]: 0%
O=C(CI)NCC(=O)NCCCCCCNc1ncnc2c1ncn2[C@@H]1O[C@H](COP(=O)(O)OP(=O)(O)OP(=O)(O)O)[C@@H](O)[C@H]1O |  |  | 63% | 2.06 | 0.63 | 0.92 | 0.52 |  |  | inhibition [22]: 0%; inhibition [23]: 0%; inhibition [24]: 0%
